According to ChEMBL document CHEMBL1149065, “Synthesis and structure-activity relationships of cytotoxic 7-hydroxy sterols” (J Nat Prod, 1994):

Legend:
Saccharomyces cerevisiae = assay: Antifungal activity against Saccharomyces cerevisiae RS 322YK (rad 52Y) assessed as DNA damaging activity; assay type: functional, organism-based
How it was run: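 Growth inhibition of the rad 52 mutant strain RS322YK of *Saccharomyces cerevisiae*, measured as a zone of inhibition. Activity is reported as IC₁₂, the concentration giving a 12 mm diameter inhibition zone, in µg/ml. Sterols were also tested against the wild-type RAD⁺ strain.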

Vero = assay: Cytotoxicity against african green monkey Vero cells; assay type: cell-based; settings: Chlorocebus sabaeus

Structure (SMILES)	IC12 (Saccharomyces cerevisiae) [µg/mL]	IC50 (Vero) [µM]
CC(C)C(=O)CC[C@@H](C)[C@H]1CC[C@H]2[C@@H]3CC=C4C[C@@H](O)CC[C@]4(C)[C@H]3CC[C@]12C	> 8000	
CC(C)[C@@]1(CC[C@@H](C)[C@H]2CC[C@H]3[C@@H]4CC=C5C[C@@H](O)CC[C@]5(C)[C@H]4CC[C@]23C)CO1	> 8000	
C=C(CC[C@@H](C)[C@H]1CC[C@H]2[C@@H]3CC=C4C[C@@H](O)CC[C@]4(C)[C@H]3CC[C@]12C)C(C)C	> 8000	
C=C(CC[C@@H](C)[C@H]1CC[C@H]2[C@@H]3[C@H](O)C=C4C[C@@H](O)CC[C@]4(C)[C@H]3CC[C@]12C)C(C)C	7	58
CC(C)C(=O)CC[C@@H](C)[C@H]1CC[C@H]2[C@@H]3[C@H](O)C=C4C[C@@H](O)CC[C@]4(C)[C@H]3CC[C@]12C	14	9.9
CC(C)C(=O)CC[C@@H](C)[C@H]1CC[C@H]2[C@@H]3[C@@H](O)C=C4C[C@@H](O)CC[C@]4(C)[C@H]3CC[C@]12C	> 500	21
C=C(CC[C@@H](C)[C@H]1CC[C@H]2[C@@H]3[C@@H](O)C=C4C[C@@H](O)CC[C@]4(C)[C@H]3CC[C@]12C)C(C)C	> 8000	31
CC(C)[C@@]1(CC[C@@H](C)[C@H]2CC[C@H]3[C@@H]4[C@@H](O)C=C5C[C@@H](O)CC[C@]5(C)[C@H]4CC[C@]23C)CO1	> 8000	16
CC(C)[C@@]1(CC[C@@H](C)[C@H]2CC[C@H]3[C@@H]4[C@H](O)C=C5C[C@@H](O)CC[C@]5(C)[C@H]4CC[C@]23C)CO1	0.2	> 100
